Assay results of several laboratories.
Protocols differ between the studies behind these lines.
Target: Phosphorylase b kinase gamma catalytic chain, liver/testis isoform (PHKG2, Homo sapiens, UniProt P15735)
One construct used (P15735 1-406): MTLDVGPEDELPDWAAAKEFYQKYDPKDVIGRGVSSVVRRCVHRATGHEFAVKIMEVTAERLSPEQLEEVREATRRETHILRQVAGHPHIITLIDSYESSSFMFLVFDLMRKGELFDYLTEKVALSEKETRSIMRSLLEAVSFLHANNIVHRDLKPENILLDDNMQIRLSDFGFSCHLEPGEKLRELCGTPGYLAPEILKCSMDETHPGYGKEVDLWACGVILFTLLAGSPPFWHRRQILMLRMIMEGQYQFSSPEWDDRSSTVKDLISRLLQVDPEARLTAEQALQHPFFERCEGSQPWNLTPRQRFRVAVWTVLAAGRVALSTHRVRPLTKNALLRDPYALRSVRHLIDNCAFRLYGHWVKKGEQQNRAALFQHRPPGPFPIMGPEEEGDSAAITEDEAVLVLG

Structure (SMILES)	effect on	mode	technique	cells	concentration	measurement	value
NS(=O)(=O)c1cc(NC(=O)C2(c3ccccc3Cl)CC2)ccc1Oc1cccc(Cl)c1	cell-free assay	–	competition with immobilised ligand	–	1 µM	remaining binding	100%
O=C(Nc1cnn(-c2csc(C(=O)NC3COC3)c2)c1)Nc1c(F)cccc1Cl	enzyme activity	inhibitor	–	–	5 µM	remaining activity	131%
N#CCCc1ccc2c(c1)-c1[nH]c3ccc([N+](=O)[O-])cc3c1CC(=O)N2	cell-free assay	–	–	–	0.5 µM	remaining signal	99.1%
CC(C)c1ccc(NC(=O)c2cccs2)c(-c2nc3ccccc3[nH]c2=O)c1	enzyme activity	inhibitor	–	–	1 µM	activity vs control	96%
CNc1cc(Oc2cc(C(=O)Nc3cc(N4CCN(C)CC4)cc(C(F)(F)F)c3)ccc2C)ncn1	target engagement in cells	inhibitor	chemoproteomics	Huh-7	1 µM	inhibition	-18.1%
Cc1ccc(C(=O)NCc2ccsc2)cc1C#Cc1cn(C(C)C)c2ncnc(N)c12	enzyme activity	inhibitor	–	–	1 µM	activity vs control	110%
COc1cc2ncnc(Nc3ccc(Oc4ccccc4)cc3C)c2cc1OC	enzyme activity	inhibitor	–	–	1 µM	inhibition	0%
CCCCNc1ncc2c(-c3ccc(F)cc3)nn(C[C@H]3CC[C@H](N)CC3)c2n1	target engagement in cells	inhibitor	chemoproteomics	–	20 mM	inhibition	-3.3%
CCC(=O)N[C@H]1CC[C@@H](C(=O)N(C)c2ccc(-c3nc4ccccc4o3)cc2)C1	cell-free assay	–	competition with immobilised ligand	–	1 µM	remaining binding	100%
CC(C)(O)[C@H]1CC[C@H](Nc2ccc3ncc(-c4cccc(C(F)(F)F)c4)n3n2)CC1	enzyme activity	inhibitor	–	–	1 µM	remaining activity	99.4%
Cc1cnc(NC2CCOCC2)nc1-n1cnc(C(=O)NC(CN)c2cc(F)cc(Cl)c2)c1 (stereo not shown)	enzyme activity	inhibitor	radiometric	–	1 µM	remaining activity	97%
Nc1ncnc2occ(-c3ccc(NC(=O)Nc4cc(C(F)(F)F)ccc4F)cc3)c12	cell-free assay	inhibitor	–	–	20 µM	remaining signal	53%
CCc1ccccc1C(=O)Nc1n[nH]c2c(C)c(F)c(C3C(C#N)=C(C)N(C)C(C)=C3C#N)cc12	cell-free assay	–	competition with immobilised ligand	–	1 µM	remaining binding	81%
Cc1ccc(Nc2nccc(N(C)c3ccc4c(C)n(C)nc4c3)n2)cc1S(N)(=O)=O	enzyme activity	inhibitor	–	–	10 µM	inhibition	-2%
COc1ccc2c(c1)O[C@H](c1ccc(OC)c(OC)c1)C[C@@H]2NC(=O)C1(c2ccc3c(c2)OC(F)(F)O3)CC1	cell-free assay	–	competition with immobilised ligand	–	1 µM	remaining binding	93%
Oc1cccc(-c2nc(N3CCOCC3)c3oc4ncccc4c3n2)c1	cell-free assay	–	–	–	0.5 µM	remaining signal	99.1%
CCCOc1ccc(OC)c(F)c1C(=O)c1ccc(C(=O)N[C@@H]2CNC[C@H]2NC(=O)c2ccc3[nH]ncc3c2)cc1	enzyme activity	inhibitor	–	–	10 µM	remaining activity	51%
COCCOc1nc(-c2ccc(Cl)nc2)nc2c1CN(C(=O)c1ncn3ccccc13)CC2	cell-free assay	–	competition with immobilised ligand	–	0.1 µM	remaining binding	100%
Cc1ccc(C(=O)Nc2ccc(CN3CCN(C)CC3)c(C(F)(F)F)c2)cc1C#Cc1cnc2cccnn12	enzyme activity	inhibitor	–	–	23.5 nM	remaining activity	100%
CC(=O)N1CCC(c2ccc(C(=O)NC3=NCCN3)cc2C(F)(F)F)CC1	cell-free assay	–	competition with immobilised ligand	–	1 µM	remaining binding	100%
COc1ccc(COc2ccc(Cc3cnc(N)nc3N)cc2OC)cc1	cell-free assay	–	–	–	0.5 µM	remaining signal	106%
CC(C)(C)c1nc2c(s1)c1nc(N)ncc1c1ccc(NS(=O)(=O)c3c(F)cccc3F)c(F)c12	enzyme activity	inhibitor	radiometric	–	1 µM	remaining activity	92%
c1ccc(CNc2nc(N3CCOc4ccccc43)nc3c2CCCC3)cc1	target engagement in cells	inhibitor	chemoproteomics	–	20 mM	inhibition	-2.7%
CCN(CC)CCNC(=O)c1c(C)[nH]c(/C=C2\C(=O)Nc3ccc(F)cc32)c1C	enzyme activity	inhibitor	–	–	0.3 µM	inhibition	81%
Nc1nc(Nc2ccc(S(N)(=O)=O)cc2)nn1C(=O)c1c(F)cccc1F	cell-free assay	–	–	–	0.5 µM	remaining signal	102%
CCCCN(CCCC)C(=O)CN1C[C@H](c2cc(OC)c3c(c2)OCO3)[C@@H](C(=O)O)[C@@H]1CC(C)(C)CCC	cell-free assay	–	competition with immobilised ligand	–	1 µM	remaining binding	100%
CS(=O)(=O)CCNCc1ccc(-c2ccc3ncnc(Nc4ccc(OCc5cccc(F)c5)c(Cl)c4)c3c2)o1	cell-free assay	–	–	–	0.5 µM	remaining signal	99.5%
O=C(Nc1cccnn1)N1CCC(=Cc2cccc(Oc3ccc(C(F)(F)F)cn3)c2)CC1	cell-free assay	–	competition with immobilised ligand	–	1 µM	remaining binding	88%
